Assay results as given in ChEMBL document CHEMBL1156669, “Aldehyde dehydrogenase inhibitors: alpha,beta-acetylenic N-substituted aminothiolesters are reversible growth inhibitors of normal epithelial but irreversible apoptogens for cancer epithelial cells from human prostate in culture” (Eur J Med Chem, 2008).
One block for each molecule: values may come before it.

How the values were obtained:
DU-145 [1] = assay: Growth inhibition of human DU145 cells administered after 3 days; format: functional, cell-based; settings: DU-145, 72 h
Outline: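 DU145 in RPMI 1640 with 10% FCS; 1 × 10⁵ cells per well in 24-well plates, compound added 4 h after seeding. After 3 days the adherent sheet was washed twice with PBS and harvested in 0.14 M NaOH, and protein content measured. IC50 is the mean of three experiments.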

[2] = Growth inhibition of HPEN cells administered after 3 days; format: cell-based; settings: Homo sapiens, 72 h
Outline: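 HPENC in PrEGM with supplement and 10% FCS; 1 × 10⁵ cells per well in 24-well plates, compound added 4 h after seeding once adhered. After 3 days, growth read as protein content. IC50 is the mean of three experiments.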

BaF3 = assay: Induction of apoptosis in mouse BAF3 cells overexpressing bcl2; format: functional, cell-based
[3] = biological target: T1, Aldehyde dehydrogenase 1, mitochondrial (Saccharomyces cerevisiae) (UniProt P22281); assay: Inhibition of yeast ALDH1 at 600 uM
T1 sequence (whole entry): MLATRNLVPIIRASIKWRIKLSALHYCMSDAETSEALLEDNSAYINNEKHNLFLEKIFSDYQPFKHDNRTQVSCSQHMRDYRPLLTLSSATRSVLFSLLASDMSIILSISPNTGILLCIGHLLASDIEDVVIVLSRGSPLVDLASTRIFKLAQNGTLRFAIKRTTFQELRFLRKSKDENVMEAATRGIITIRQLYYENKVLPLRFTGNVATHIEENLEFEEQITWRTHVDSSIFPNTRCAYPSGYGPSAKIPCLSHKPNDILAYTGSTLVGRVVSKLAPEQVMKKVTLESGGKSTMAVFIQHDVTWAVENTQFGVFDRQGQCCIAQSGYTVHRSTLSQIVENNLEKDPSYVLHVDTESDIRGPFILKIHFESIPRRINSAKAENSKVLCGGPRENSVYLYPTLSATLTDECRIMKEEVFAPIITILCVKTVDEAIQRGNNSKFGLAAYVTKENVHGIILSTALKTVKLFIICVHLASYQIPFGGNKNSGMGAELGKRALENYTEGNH

MRC5 = assay: Growth inhibition of human MRC5 cells; format: cell-based
[4] = Growth inhibition of human androgen-sensitive MOP cells after 3 days; format: functional; settings: 72 h
Outline: (§1)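 MOP (androgen-sensitive, LNCaP grown long-term in steroid-deprived medium) and ME (from regrown MOP xenografts under androgen) in RPMI 1640 with 5% charcoal-treated FCS. Seeded 1 × 10⁵ cells per well in 24-well plates, compound added at 4 h, cell count by Coulter counter after 3 days. IC50 is the mean of three experiments.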

[5] = Growth inhibition of human androgen-resistant ME cells after 3 days; format: functional; settings: 72 h; outline: as §1
DU-145 [6] = assay: Growth inhibition of human DU145 cells at 2 uM after 3 days; format: functional; settings: DU-145, 72 h
Outline: (§2)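 Cells seeded at 1 × 10⁵ per well in 24-well plates; compound added 4 h post-seeding and left for 3 days. Growth inhibition measured as protein content relative to control. HPENC values are means of three experiments in duplicate; DU145 values are means of five experiments in duplicate.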

DU-145 [7] = assay: Growth inhibition of human DU145 cells at 5 uM after 3 days; format: functional; settings: DU-145, 72 h; outline: as §2
DU-145 [8] = assay: Growth inhibition of human DU145 cells at 10 uM after 3 days; format: functional; settings: DU-145, 72 h; outline: as §2
[9] = Growth inhibition of HPEN cells at 2 uM after 3 days; format: cell-based; settings: human; outline: as §2
[10] = Growth inhibition of HPEN cells at 5 uM after 3 days; format: cell-based; settings: human; outline: as §2
[11] = Growth inhibition of HPEN cells at 10 uM after 3 days; format: cell-based; settings: human; outline: as §2
DU-145 [12] = assay: Reversal of growth inhibition in human DU145 cells assessed as increase in cell number at 10 uM after 8 days; format: functional
Outline: (§3)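 Cells seeded in six wells and treated from 4 h after seeding. Two wells were left in the original drug-containing medium for a further 5 days. Growth measured on day 8 as protein content of adherent cells and expressed as the day 8/day 3 ratio. EtOH vehicle controls were handled identically. Two experiments in duplicate.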

DU-145 [13] = assay: Reversal of growth inhibition in human DU145 cells assessed as increase in cell number at 15 uM after 8 days; format: functional; outline: as §3
DU-145 [14] = assay: Reversal of growth inhibition in human DU145 cells assessed as increase in cell number at 10 uM on day 3 replaced with fresh medium without drug and measured after 8 days; format: functional
Outline: (§4)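 Cells were treated for 3 days. The medium was then aspirated, the sheet washed with PBS and fresh drug-free medium added, followed by 5 more days of culture. Growth measured on day 8 as adherent-cell protein and expressed relative to the day-3 protein content of parallel wells. Two experiments in duplicate.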

DU-145 [15] = assay: Reversal of growth inhibition in human DU145 cells assessed as increase in cell number at 15 uM on day 3 replaced with fresh medium without drug and measured after 8 days; format: functional; outline: as §4
[16] = Reversal of growth inhibition in HPEN cells assessed as increase in cell number at 10 uM after 8 days; format: cell-based; settings: human, 192 h; outline: as §3
[17] = Reversal of growth inhibition in HPEN cells assessed as increase in cell number at 15 uM after 8 days; format: cell-based; settings: human, 192 h; outline: as §3
[18] = Reversal of growth inhibition in HPEN cells assessed as increase in cell number at 10 uM on day 3 replaced with fresh medium without drug and measured after 8 days; format: cell-based; settings: human, 192 h; outline: as §4
[19] = Reversal of growth inhibition in HPEN cells assessed as increase in cell number at 15 uM on day 3 replaced with fresh medium without drug and measured after 8 days; format: cell-based; settings: human, 192 h; outline: as §4
[20] = biological target: T2, Aldehyde dehydrogenase 1A1 (Homo sapiens) (UniProt P00352); assay: Inhibition of ALDH1 in human DU145 cells at 2.5 uM after 3 days; format: cell-based; settings: DU-145
T2 sequence (whole entry): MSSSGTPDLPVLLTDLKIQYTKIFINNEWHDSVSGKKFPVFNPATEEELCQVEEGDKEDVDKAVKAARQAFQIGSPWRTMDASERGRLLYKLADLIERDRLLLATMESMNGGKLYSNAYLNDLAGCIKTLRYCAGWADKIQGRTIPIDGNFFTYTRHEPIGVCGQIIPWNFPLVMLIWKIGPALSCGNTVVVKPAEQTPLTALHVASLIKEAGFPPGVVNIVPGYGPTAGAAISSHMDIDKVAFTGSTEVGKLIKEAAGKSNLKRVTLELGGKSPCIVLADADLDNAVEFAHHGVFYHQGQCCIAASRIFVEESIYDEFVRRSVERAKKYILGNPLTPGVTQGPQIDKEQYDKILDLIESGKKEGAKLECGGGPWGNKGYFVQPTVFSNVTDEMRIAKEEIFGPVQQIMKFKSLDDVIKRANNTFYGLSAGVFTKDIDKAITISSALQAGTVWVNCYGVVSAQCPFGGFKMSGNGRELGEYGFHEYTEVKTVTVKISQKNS
Outline: (§5)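 DU145 treated for 3 days, trypsinised, washed in PBS and lysed in 60 mM sodium phosphate pH 7 with 1% Triton X-100 and 1 mM EDTA, 30 min at 4 °C; lysate spun at 48,000g for 30 min. ALDH1: supernatant in phosphate pH 8.5, 1 mM EDTA, 100 mM KCl, 2.35 mM NAD, propanal substrate. ALDH3: 5 mM benzaldehyde, 2.5 mM NADP, 1 mM pyrazole. Two experiments in duplicate.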

[21] = biological target: T2, Aldehyde dehydrogenase 1A1 (Homo sapiens); assay: Inhibition of ALDH1 in human DU145 cells at 5 uM after 3 days; format: cell-based; settings: DU-145; outline: as §5
[22] = biological target: T2, Aldehyde dehydrogenase 1A1 (Homo sapiens); assay: Inhibition of ALDH1 in human DU145 cells at 7.5 uM after 3 days; format: cell-based; settings: DU-145; outline: as §5
[23] = biological target: T3, Aldehyde dehydrogenase, dimeric NADP-preferring (Homo sapiens) (UniProt P30838); assay: Inhibition of ALDH3 in human DU145 cells at 2.5 uM after 3 days; format: cell-based; settings: DU-145; outline: as §5
T3 sequence (whole entry): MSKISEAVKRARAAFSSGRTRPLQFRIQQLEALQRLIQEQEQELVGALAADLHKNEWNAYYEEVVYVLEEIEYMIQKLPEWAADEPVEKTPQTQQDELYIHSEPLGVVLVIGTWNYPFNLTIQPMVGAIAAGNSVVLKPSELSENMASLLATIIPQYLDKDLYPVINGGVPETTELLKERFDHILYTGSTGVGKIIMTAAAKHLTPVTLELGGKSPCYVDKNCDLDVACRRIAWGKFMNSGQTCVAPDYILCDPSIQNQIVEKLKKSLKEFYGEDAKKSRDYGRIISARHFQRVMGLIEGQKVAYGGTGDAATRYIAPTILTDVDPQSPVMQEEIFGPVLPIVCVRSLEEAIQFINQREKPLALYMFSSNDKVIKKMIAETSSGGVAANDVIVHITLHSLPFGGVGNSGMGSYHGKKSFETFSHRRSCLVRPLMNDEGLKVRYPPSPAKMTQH

[24] = biological target: T3, Aldehyde dehydrogenase, dimeric NADP-preferring (Homo sapiens); assay: Inhibition of ALDH3 in human DU145 cells at 5 uM after 3 days; format: cell-based; settings: DU-145; outline: as §5
[25] = biological target: T3, Aldehyde dehydrogenase, dimeric NADP-preferring (Homo sapiens); assay: Inhibition of ALDH3 in human DU145 cells at 7.5 uM after 3 days; format: cell-based; settings: DU-145; outline: as §5
DU-145 [26] = assay: Growth inhibition of human DU145 cells at 15 uM after 3 days; format: functional; settings: DU-145, 72 h
Outline: (§6)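 Vehicle controls received 0.5% EtOH. Cells seeded at 1 × 10⁵ per well, compound added at 4 h. Growth inhibition measured by protein content at day 3; two experiments, each in duplicate.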

[27] = Growth inhibition of HPEN cells at 15 uM after 3 days; format: cell-based; settings: human; outline: as §6
[28] = biological target: Aldehyde dehydrogenase 1 (Saccharomyces cerevisiae); assay: Inhibition of ALDH1

SMILES: CSC(=O)C#CC(C)(C)N(C)CCc1ccccc1
IC50 (DU-145 [1]): 6 µM

SMILES: CSC(=O)C#CC(C)(C)[N+](C)(C)C
IC50 (DU-145 [1]): > 600 µM
IC50 [2]: 590 µM

SMILES: CSC(=O)C#CC(C)(C)N(Cc1ccccc1)Cc1ccccc1
IC50 (DU-145 [1]): 7 µM

SMILES: CSC(=O)C#CC(C)(C)N
IC50 (BaF3): 4 µM
Ki [28]: 280 µM

SMILES: CCCN(CCC)C(C)(C)C#CC(=O)SC
IC50 (DU-145 [1]): 12.6 µM

The next lines start with results.

IC50 (DU-145 [1]): 1.4 µM
SMILES: CSC(=O)C#CC(C)(C)N(C)Cc1ccccc1
IC50 [2]: 1.9 µM

IC50 (BaF3): 12 µM
inhibition [3]: 15%
IC50 (DU-145 [1]): 9.3 µM
inhibition [20]: 3%
inhibition [21]: 20%
inhibition [22]: 32%
inhibition [23]: 40%
inhibition [24]: 60%
inhibition [25]: 78%
SMILES: CSC(=O)C#CC(C)(C)N1CCOCC1
IC50 (MRC5): 29 µM
IC50 [2]: > 10 µM
IC50 [4]: 10 µM
IC50 [5]: 10 µM
inhibition at 2 µM (DU-145 [6]): 0%
inhibition at 5 µM (DU-145 [7]): 8%
inhibition at 10 µM (DU-145 [8]): 70%
inhibition at 72 h, 2 µM [9]: 3%
inhibition at 72 h, 5 µM [10]: 6%
inhibition at 72 h, 10 µM [11]: 11%
Activity (DU-145 [12]): 3
Activity (DU-145 [13]): 1.9
Activity (DU-145 [14]): 2.6
Activity (DU-145 [15]): 1.6
Activity [16]: 0.4
Activity [17]: 1.4
Activity [18]: 1.6
Activity [19]: 2.6
inhibition at 15 µM (DU-145 [26]): 88%
inhibition at 72 h, 15 µM [27]: 37%

IC50 (DU-145 [1]): 100 µM
SMILES: CN(C)C(=S)C#CC(C)(C)N1CCOCC1
